≈ marks a conversion by molar mass, not a printed value.
Legend:
Type in all cases: functional
Enterococcus faecalis [1] = assay: Antibacterial activity against Enterococcus faecalis L560 expressing VanA gene after 24 hrs by broth microdilution method
Procedure, shortened: (§1)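 CLSI broth microdilution MIC in Müller Hinton broth with 20 mg/L CaCl2 and 10 mg/L MgCl2. Compounds were dissolved in DMSO and diluted in medium just before testing. Inoculum was 5 × 10^5 cfu/mL, incubated 24 h at 37 °C. MIC was the lowest concentration giving complete suppression of visible growth. Strains came from ATCC or an in-house collection (L-prefix).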

Enterococcus faecium [2] = assay: Antibacterial activity against Enterococcus faecium L568 expressing VanS gene after 24 hrs by broth microdilution method; procedure, shortened: as §1
Staphylococcus aureus [3] = assay: Antibacterial activity against methicillin-resistant Staphylococcus aureus ND035208 after 24 hrs by broth microdilution method
Procedure, shortened: (§2)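 Broth microdilution per CLSI in Müller Hinton broth with 20 mg/L CaCl2 and 10 mg/L MgCl2. Inoculum 5 × 10^5 cfu/mL, 24 h at 37 °C. Compounds dissolved in DMSO and diluted in medium just before testing. MIC taken as lowest concentration giving complete suppression of visible growth.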

Staphylococcus aureus [4] = assay: Antibacterial activity against Staphylococcus aureus GISA L3798 after 24 hrs by broth microdilution method; procedure, shortened: as §2
Enterococcus faecium [5] = assay: Antibacterial activity against Enterococcus faecium L569 expressing VanA gene after 24 hrs by broth microdilution method; procedure, shortened: as §1
Streptococcus pyogenes = assay: Antibacterial activity against Streptococcus pyogenes L49 after 24 hrs by broth microdilution method
Streptococcus pneumoniae = assay: Antibacterial activity against Streptococcus pneumoniae ATCC 49619 after 24 hrs by broth microdilution method
Enterococcus faecalis [6] = assay: Antibacterial activity against Enterococcus faecalis L559 expressing VanS gene after 24 hrs by broth microdilution method; procedure, shortened: as §1
Staphylococcus aureus [7] = assay: Antibacterial activity against methicillin-sensitive Staphylococcus aureus L819/ATCC 19636 after 24 hrs by broth microdilution method; procedure, shortened: as §1

Compound | MIC (Enterococcus faecalis [1]; L560, 24 h) [µg/mL] | MIC (Enterococcus faecium [2]; L568, 24 h) [µg/mL] | MIC (Staphylococcus aureus [3]; ND035208, 24 h) [µg/mL] | MIC (Staphylococcus aureus [4]; GISA L3798, 24 h) [µg/mL] | MIC (Enterococcus faecium [5]; L569, 24 h) [µg/mL] | MIC (Streptococcus pyogenes; L49, 24 h) [µg/mL] | MIC (Streptococcus pneumoniae; ATCC 49619, 24 h) [µg/mL] | MIC (Enterococcus faecalis [6]; L559, 24 h) [µg/mL] | MIC (Staphylococcus aureus [7]; L819/ATCC 19636, 24 h) [µg/mL] | MIC (Enterococcus faecalis [1]) [µg/mL] | MIC (Enterococcus faecium [2]) [µg/mL] | MIC (Staphylococcus aureus [3]) [µg/mL] | MIC (Staphylococcus aureus [4]) [µg/mL] | MIC (Enterococcus faecium [5]) [µg/mL] | MIC (Streptococcus pyogenes) [µg/mL] | MIC (Streptococcus pneumoniae) [µg/mL] | MIC (Enterococcus faecalis [6]) [µg/mL] | MIC (Staphylococcus aureus [7]) [µg/mL]
C=C1NC(=O)[C@H](Cc2c[nH]c3ccc(Cl)cc23)NC(=O)[C@@H](NC(=O)/C(=C/C)NC(=O)[C@@H](N)C(C)C)CSC[C@@H](C(=O)N[C@@H]2C(=O)N3CCC[C@H]3C(=O)NCC(=O)N[C@H](C(=O)N[C@H](C(=O)N[C@H]3CSC[C@@H]4NC(=O)[C@H](CC(=O)O)NC(=O)[C@H](CSC[C@@H]5NC(=O)[C@H](Cc6ccccc6)NC(=O)[C@H](CS/C=C\NC5=O)NC4=O)NC(=O)CNC(=O)CNC(=O)CNC(=O)[C@@H]4CCCN4C3=O)[C@@H](C)O)CSC2C)NC(=O)[C@H](CC(C)C)NC1=O (stereo not given in full) | 4 (≈ 1.8 µM) | 8 (≈ 3.61 µM) | 4 (≈ 1.8 µM) | 4 (≈ 1.8 µM) | 8 (≈ 3.61 µM) | ≤ 0.001 | 0.03 (≈ 0.0135 µM) | 8 (≈ 3.61 µM) | 0.5 (≈ 0.225 µM) |  |  |  |  |  |  |  |  | 
C=C1NC(=O)[C@H](Cc2c[nH]c3ccccc23)NC(=O)[C@@H](NC(=O)/C(=C/C)NC(=O)[C@@H](N)C(C)C)CSC[C@@H](C(=O)N[C@@H]2C(=O)N3CCC[C@H]3C(=O)NCC(=O)N[C@H](C(=O)N[C@H](C(=O)N[C@H]3CSC[C@@H]4NC(=O)[C@H](CC(=O)O)NC(=O)[C@H](CSC[C@@H]5NC(=O)[C@H](Cc6ccccc6)NC(=O)[C@H](CS/C=C\NC5=O)NC4=O)NC(=O)CNC(=O)CNC(=O)CNC(=O)[C@@H]4CCCN4C3=O)[C@@H](C)O)CSC2C)NC(=O)[C@H](CC(C)C)NC1=O (stereo not given in full) | 32 (≈ 14.7 µM) | 32 (≈ 14.7 µM) | 8 (≈ 3.66 µM) | 16 (≈ 7.33 µM) | 32 (≈ 14.7 µM) | ≤ 0.03 | ≤ 0.03 | 64 (≈ 29.3 µM) | 4 (≈ 1.83 µM) |  |  |  |  |  |  |  |  | 
C=C1NC(=O)[C@H](Cc2c[nH]c3ccc(Cl)cc23)NC(=O)[C@@H](NC(=O)/C(=C/C)NC(=O)[C@@H](N)C(C)C)CSC[C@@H](C(=O)N[C@@H]2C(=O)N3CCC[C@H]3C(=O)NCC(=O)N[C@H](C(=O)N[C@H](C(=O)N[C@H]3CSC[C@@H]4NC(=O)[C@H](CC(=O)O)NC(=O)[C@H](CSC[C@@H]5NC(=O)[C@H](Cc6ccccc6)NC(=O)[C@H](CS/C=C\NC5=O)NC4=O)NC(=O)CNC(=O)CNC(=O)CNC(=O)[C@@H]4C(O)C(O)CN4C3=O)[C@@H](C)O)CSC2C)NC(=O)[C@H](CC(C)C)NC1=O (stereo not given in full) | 1 (≈ 0.444 µM) | 4 (≈ 1.78 µM) | 1 (≈ 0.444 µM) | 1 (≈ 0.444 µM) | 4 (≈ 1.78 µM) | ≤ 0.001 | 0.015 (≈ 0.00667 µM) | 2 (≈ 0.889 µM) | 0.25 (≈ 0.111 µM) |  |  |  |  |  |  |  |  | 
C=C1NC(=O)[C@H](Cc2c[nH]c3ccc(Cl)cc23)NC(=O)[C@@H](NC(=O)/C(=C/C)NC(=O)[C@@H](N)C(C)C)CSC[C@@H](C(=O)N[C@@H]2C(=O)N3CCC[C@H]3C(=O)NCC(=O)N[C@H](C(=O)N[C@H](C(=O)N[C@H]3CSC[C@@H]4NC(=O)[C@H](CC(=O)O)NC(=O)[C@H](CSC[C@@H]5NC(=O)[C@H](Cc6ccccc6)NC(=O)[C@H](CS/C=C\NC5=O)NC4=O)NC(=O)CNC(=O)CNC(=O)CNC(=O)[C@@H]4CC(O)CN4C3=O)[C@@H](C)O)CSC2C)NC(=O)[C@H](CC(C)C)NC1=O (stereo not given in full) | 2 (≈ 0.895 µM) | 4 (≈ 1.79 µM) | 1 (≈ 0.448 µM) | 2 (≈ 0.895 µM) | 4 (≈ 1.79 µM) | ≤ 0.001 | 0.03 (≈ 0.0134 µM) | 2 (≈ 0.895 µM) | 0.25 (≈ 0.112 µM) |  |  |  |  |  |  |  |  | 
GENTAMICIN |  |  |  |  |  |  |  |  |  | 4 | 16 | > 128 | 0.02 | 16 | 16 | 8 | 4 | 1
